Source: ChEMBL document CHEMBL4330109, “Parallel synthesis of a bis-triazoles library as psammaplin A analogues: A new wave of antibiofilm compounds?” (Bioorg Med Chem Lett, 2019)

Legend:
[1] = system: Pseudoalteromonas lipolytica; assay: Anti-biofilm activity against Pseudoalteromonas lipolytica TC8 assessed as inhibition of bacterial adhesion incubated for 15 hrs at 20 degC by Syto 61 dye based fluorimetric assay; assay type: functional, organism-based
In short: (§1)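 Biofilm formation (adhesion) of the marine strains was measured with the Syto 61 fluorophore, using a method adapted from Leroy et al. Compounds were first screened at 200 µM, and the value is % adhesion at that concentration. EC50 values were derived from the same assay.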

[2] = system: Paracoccus sp.; assay: Anti-biofilm activity against Paracoccus sp. 4M6 assessed as bacterial adhesion at 200 uM incubated for 15 hrs at 20 degC by Syto 61 dye based fluorimetric assay relative to control; assay type: functional; in short: as §1
[3] = system: Pseudoalteromonas ulvae; assay: Anti-biofilm activity against Pseudoalteromonas ulvae TC14 assessed as inhibition of bacterial adhesion incubated for 15 hrs at 20 degC by Syto 61 dye based fluorescence assay; assay type: functional, organism-based; in short: as §1
[4] = system: Paracoccus sp.; assay: Anti-biofilm activity against Paracoccus sp. 4M6 assessed as inhibition of bacterial adhesion incubated for 15 hrs at 20 degC by Syto 61 dye based fluorimetric assay; assay type: functional, organism-based; in short: as §1
[5] = system: Paracoccus sp.; assay: Effect on cell viability of Paracoccus sp. 4M6 at 100 uM measured after 6 hrs by resazurin dye based fluorescence assay; assay type: organism-based
In short: (§2)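 Viability was scored with resazurin, following the same protocol as the Syto 61 antiadhesion assay. Compounds were tested at 5, 10, 20, 50, 100 and 200 µM on each strain, and the 5 and 100 µM points are the ones reported.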

[6] = system: Pseudoalteromonas lipolytica; assay: Effect on cell viability of Pseudoalteromonas lipolytica TC8 at 100 uM measured after 6 hrs by resazurin dye based fluorescence assay; assay type: organism-based; in short: as §2
[7] = system: Paracoccus sp.; assay: Effect on cell viability of Paracoccus sp. 4M6 at 5 uM measured after 6 hrs by resazurin dye based fluorescence assay; assay type: organism-based; in short: as §2
[8] = system: Pseudoalteromonas ulvae; assay: Anti-biofilm activity against Pseudoalteromonas ulvae TC14 assessed as bacterial adhesion at 200 uM incubated for 15 hrs at 20 degC by Syto 61 dye based fluorescence assay relative to control; assay type: functional; in short: as §1
[9] = system: Pseudoalteromonas lipolytica; assay: Growth inhibition of Pseudoalteromonas lipolytica TC8 at 100 uM measured every hr for 6 hrs by turbidimetric method; assay type: organism-based; conditions: in vivo
In short: (§3)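 Bacterial growth of TC14, TC8 and 4M6 was followed with test compounds at 100 µM. Ampicillin at 5 µM served as the reference antibiotic.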

[10] = system: Paracoccus sp.; assay: Growth inhibition of Paracoccus sp. 4M6 at 100 uM measured every hr for 6 hrs by turbidimetric method; assay type: organism-based; conditions: in vivo; in short: as §3
[11] = system: Pseudoalteromonas ulvae; assay: Effect on cell viability of Pseudoalteromonas ulvae TC14 at 100 uM measured after 6 hrs by resazurin dye based fluorescence assay; assay type: organism-based; in short: as §2
[12] = system: Pseudoalteromonas lipolytica; assay: Effect on cell viability of Pseudoalteromonas lipolytica TC8 at 5 uM measured after 6 hrs by resazurin dye based fluorescence assay; assay type: organism-based; in short: as §2
[13] = system: Pseudoalteromonas ulvae; assay: Growth inhibition of Pseudoalteromonas ulvae TC14 at 100 uM measured every hr for 6 hrs by turbidimetric method; assay type: organism-based; conditions: in vivo; in short: as §3
[14] = system: Pseudoalteromonas lipolytica; assay: Anti-biofilm activity against Pseudoalteromonas lipolytica TC8 assessed as bacterial adhesion at 200 uM incubated for 15 hrs at 20 degC by Syto 61 dye based fluorimetric assay relative to control; assay type: functional; in short: as §1
[15] = system: Pseudoalteromonas ulvae; assay: Effect on cell viability of Pseudoalteromonas ulvae TC14 at 5 uM measured after 6 hrs by resazurin dye based fluorescence assay; assay type: organism-based; in short: as §2
[16] = system: Paracoccus sp.; assay: Growth inhibition of Paracoccus sp. 4M6 at 5 uM measured every hr for 6 hrs by turbidimetric method; assay type: organism-based; conditions: in vivo; in short: as §3
[17] = system: Pseudoalteromonas lipolytica; assay: Growth inhibition of Pseudoalteromonas lipolytica TC8 at 5 uM measured every hr for 6 hrs by turbidimetric method; assay type: organism-based; conditions: in vivo; in short: as §3
[18] = system: Pseudoalteromonas ulvae; assay: Growth inhibition of Pseudoalteromonas ulvae TC14 at 5 uM measured every hr for 6 hrs by turbidimetric method; assay type: organism-based; conditions: in vivo; in short: as §3
[19] = Pseudoalteromonas lipolytica, TC8, 15 h
[20] = Pseudoalteromonas ulvae, TC14, 15 h
[21] = Paracoccus sp. (in: a-proteobacteria), 4M6, 15 h

Compound | EC50 [1, 19] [µM] | Activity [2] [%] | EC50 [3, 20] [µM] | EC50 [4, 21] [µM] | Activity [8] [%] | Activity [14] [%] | also measured
CN(C)CCCOc1ccc(CCn2cc(CCCc3cn(CCc4ccc(OCCCN(C)C)c(Br)c4)nn3)nn2)cc1Br | > 200 | 77.2 | > 200 | > 200 |  |  | 
CN(C)CCCOc1ccc(CCn2cc(-c3ccc(-c4cn(CCc5ccc(OCCCN(C)C)c(Br)c5)nn4)cc3)nn2)cc1Br | 15 | 5.1 | 0.4 | 3.5 | 0.6 | 5.3 | Activity [5]: Toxic; Activity [6]: Toxic; Activity [7]: Non-Toxic; growth inhibition (GI) [9]: Toxic; growth inhibition (GI) [10]: Toxic; Activity [11]: Toxic; Activity [12]: Non-Toxic; growth inhibition (GI) [13]: Toxic; Activity [15]: Non-Toxic
COc1ccc(CCn2cc(-c3cccc(-c4cn(CCc5ccc(OC)c(Br)c5)nn4)c3)nn2)cc1Br | > 200 | 76.2 | > 200 | > 200 | 74.1 | 101.1 | 
CN(C)CCCOc1ccc(CCn2cc(COCc3cn(CCc4ccc(OCCCN(C)C)c(Br)c4)nn3)nn2)cc1Br | > 200 | 53.7 |  | > 200 |  |  | 
Oc1ccc(CCn2cc(-c3ccc(-c4cn(CCc5ccc(O)c(Br)c5)nn4)cc3)nn2)cc1Br | > 200 | 31.8 | 40.9 | 59.9 | 31.1 |  | 
CC1(C)S[C@@H]2[C@H](NC(=O)[C@H](N)c3ccccc3)C(=O)N2[C@H]1C(=O)O [AMPICILLIN] |  |  |  |  |  |  | growth inhibition (GI) [16]: Toxic; Activity [7]: Toxic; growth inhibition (GI) [17]: Toxic; Activity [12]: Toxic; growth inhibition (GI) [18]: Toxic; Activity [15]: Toxic
Oc1ccc(CCn2cc(CCCCc3cn(CCc4ccc(O)c(Br)c4)nn3)nn2)cc1Br | > 200 | 52.4 | > 200 | > 200 |  |  | 
COc1ccc(CCn2cc(CCCCc3cn(CCc4ccc(OC)c(Br)c4)nn3)nn2)cc1Br | > 200 | 50.9 | > 200 | > 200 |  |  | 
COc1ccc(CCn2cc(CCCc3cn(CCc4ccc(OC)c(Br)c4)nn3)nn2)cc1Br | > 200 | 49.2 | > 200 | > 200 |  | 50 | 
CN(C)CCOc1ccc(CCn2cc(CCCCCCc3cn(CCc4ccc(OCCN(C)C)c(Br)c4)nn3)nn2)cc1Br | > 200 | 59.5 | > 200 | > 200 |  | 54.4 | 
CN(C)CCCOc1ccc(CCn2cc(-c3cccc(-c4cn(CCc5ccc(OCCCN(C)C)c(Br)c5)nn4)c3)nn2)cc1Br | > 200 | 78.1 | > 200 | > 200 | 65.3 | 71.6 | 
COc1ccc(CCn2cc(COCc3cn(CCc4ccc(OC)c(Br)c4)nn3)nn2)cc1Br |  | 44.9 |  | 164 | 38.5 | 42.8 | 
CN(C)CCOc1ccc(CCn2cc(CCCc3cn(CCc4ccc(OCCN(C)C)c(Br)c4)nn3)nn2)cc1Br | > 200 | 51.5 | > 200 | > 200 |  | 57 | 
CN(C)CCCOc1ccc(CCn2cc(CCCCCCc3cn(CCc4ccc(OCCCN(C)C)c(Br)c4)nn3)nn2)cc1Br | > 200 | 84.7 | > 200 | > 200 | 71 | 72.3 | 
CN(C)CCOc1ccc(CCn2cc(COCc3cn(CCc4ccc(OCCN(C)C)c(Br)c4)nn3)nn2)cc1Br |  | 40.4 | 91.8 | 146 |  |  | 
CN(C)CCCOc1ccc(CCn2cc(CNCc3cn(CCc4ccc(OCCCN(C)C)c(Br)c4)nn3)nn2)cc1Br |  | 56.3 | > 200 | > 200 | 45 |  | 
Oc1ccc(CCn2cc(CCCCCCc3cn(CCc4ccc(O)c(Br)c4)nn3)nn2)cc1Br | > 200 | 78.1 | > 200 | > 200 | 61.7 | 75 | 
Oc1ccc(CCn2cc(COCc3cn(CCc4ccc(O)c(Br)c4)nn3)nn2)cc1Br |  | 47.8 |  | 198 | 40.3 | 50.3 | 
COc1ccc(CCn2cc(CCCCCCc3cn(CCc4ccc(OC)c(Br)c4)nn3)nn2)cc1Br | > 200 | 69.2 | > 200 | > 200 | 62.7 | 78.3 | 
Oc1ccc(CCn2cc(CCCc3cn(CCc4ccc(O)c(Br)c4)nn3)nn2)cc1Br | > 200 | 83.4 | > 200 | > 200 | 53.1 | 63.5 | 
CN(C)CCOc1ccc(CCn2cc(CNCc3cn(CCc4ccc(OCCN(C)C)c(Br)c4)nn3)nn2)cc1Br |  | 51.8 |  | > 200 | 40.9 |  | 
CN(C)CCCOc1ccc(CCn2cc(CCCCc3cn(CCc4ccc(OCCCN(C)C)c(Br)c4)nn3)nn2)cc1Br | > 200 | 80.7 | > 200 | > 200 | 66.5 | 89.2 | 
CN(C)CCOc1ccc(CCn2cc(-c3ccc(-c4cn(CCc5ccc(OCCN(C)C)c(Br)c5)nn4)cc3)nn2)cc1Br | 5.1 | 10.1 | 0.9 | 5.1 | 0 | 14.6 | Activity [5]: Toxic; Activity [6]: Toxic; Activity [7]: Non-Toxic; growth inhibition (GI) [9]: Toxic; growth inhibition (GI) [10]: Toxic; Activity [11]: Toxic; Activity [12]: Non-Toxic; growth inhibition (GI) [13]: Toxic; Activity [15]: Non-Toxic
Oc1ccc(CCn2cc(CNCc3cn(CCc4ccc(O)c(Br)c4)nn3)nn2)cc1Br | 80.3 | 27.9 | 59.9 | 88.3 |  |  | 
Oc1ccc(CCn2cc(-c3cccc(-c4cn(CCc5ccc(O)c(Br)c5)nn4)c3)nn2)cc1Br | > 200 | 61.5 | > 200 | > 200 | 56.8 | 66.5 | 
CN(C)CCOc1ccc(CCn2cc(-c3cccc(-c4cn(CCc5ccc(OCCN(C)C)c(Br)c5)nn4)c3)nn2)cc1Br | > 200 | 66.9 | > 200 | > 200 | 62.2 | 65.1 | 
tributyltin-oxide |  |  |  |  |  |  | EC50 [1]: 7 µM; EC50 [3]: 0.7 µM; EC50 [4]: 4 µM
CN(C)CCOc1ccc(CCn2cc(CCCCc3cn(CCc4ccc(OCCN(C)C)c(Br)c4)nn3)nn2)cc1Br | > 200 | 57.4 | > 200 | > 200 |  | 58.5 | 
COc1ccc(CCn2cc(CNCc3cn(CCc4ccc(OC)c(Br)c4)nn3)nn2)cc1Br |  | 46.3 |  | 194 |  |  | 
